# Measurements gathered from unrelated publications.
# Lines come from different studies, so protocols differ.
# Target: Dual specificity protein kinase CLK4 (CLK4, Homo sapiens, UniProt Q9HAZ1)
SMILES,assay,setting,remaining binding
O=C(NCCCN1CCOCC1)c1ccc(Nc2nccc(-c3cc4ccccc4s3)n2)cc1,"binding, competition with immobilised ligand",1 µM,11%
O=S(=O)(NC1CCC(c2cc(F)ccc2F)(S(=O)(=O)c2ccc(Cl)cc2)CC1)C(F)(F)F (stereo not shown),"cell-free assay, competition with immobilised ligand",1 µM,84%
N[C@H]1CCN(c2nccc(-c3cnn4ncccc34)n2)C1,binding,1 µM,22%
Cc1noc([C@H]2C[C@@H](c3ccc(C(F)(F)F)cc3)CN(C(=O)N3CCS(=O)(=O)C3)C2)n1,"cell-free assay, competition with immobilised ligand",1 µM,83%
F[C@@H]1CCN(c2nccc(-c3cnn4ncccc34)n2)C1,binding,1 µM,60%
CC1=C(C#N)C(c2ccc3c(c2)c(NC(=O)c2ccccc2C)nn3C)C(C#N)=C(C)N1,"cell-free assay, competition with immobilised ligand",1 µM,76%
O=C(Nc1c[nH]nc1C(=O)NC1CCNCC1)c1cc(F)cc(F)c1,"binding, competition with immobilised ligand",1 µM,75%
C[C@@H]1CCN(c2nccc(-c3cnn4ncccc34)n2)C1,binding,1 µM,12%
C[C@@H](c1ccc(-n2cnc3c(N)ncnc32)cc1)N1CCc2nn(C)c(Cc3ccccc3)c2C1=O,"binding, competition with immobilised ligand",0.1 µM,100%
O=C(c1ccc(Nc2ncc(Cl)c(-c3cc4ccccc4s3)n2)cc1)N1CCC(N2CCCC2)CC1,"binding, competition with immobilised ligand",1 µM,0%
CC(C)(O)c1cncc(-c2nc3ccc(F)cc3n2C2CC2)c1,"cell-free assay, competition with immobilised ligand",1 µM,54%
FC(F)(F)Oc1cccc(-c2cnc3ccc(-c4ccncc4)nn23)c1,"cell-free assay, competition with immobilised ligand",5 µM,7.8%
Cc1c(C(=O)O)cc(-c2ccc(C3CCNCC3)cc2)c2ccc(-c3ccc(C(F)(F)F)cc3)cc12,"binding, competition with immobilised ligand",1 µM,100%
O=C(c1ccc(Nc2nccc(-c3cc4ccccc4s3)n2)cc1)N1CCC(N2CCCC2)CC1,"binding, competition with immobilised ligand",1 µM,27%
CN(C)c1nccc(-c2cnn3ncccc23)n1,binding,1 µM,5.9%
Cn1cc(Cl)c2c(Oc3c(F)cc(Nc4cc(Cl)nc(N)n4)cc3F)ccnc21,"cell-free assay, competition with immobilised ligand",0.1 µM,100%
CN(C)c1nccc(-c2cnc3ncccn23)n1,binding,1 µM,14%
CO[C@@H](C)c1c(Nc2ccc([C@H](N(C)C(=O)C3CCS(=O)(=O)CC3)C(F)(F)F)cc2)cnc2cc(Cl)nn12,"cell-free assay, competition with immobilised ligand",1 µM,94%
COc1cnc(Nc2cccc(S(N)(=O)=O)c2)nc1N1CCN(c2ccccc2)C(=O)C1,"binding, competition with immobilised ligand",1 µM,93%
c1cncc(-c2cccc(Nc3nccc(NC4CCCCC4)n3)c2)c1,"binding, competition with immobilised ligand",10 µM,1%
CC1CCCN1c1nccc(-c2cnn3ncccc23)n1 (stereo not shown),binding,1 µM,55%
CCN1CCN(Cc2ccc(C(=O)Nc3ccc(C)c(Oc4ccc5c(c4)CC(=O)N5)c3)cc2C(F)(F)F)CC1,"binding, competition with immobilised ligand",1 µM,94%
